Data taken from ChEMBL document CHEMBL4616675, “Discovery of 6-Phenylhexanamide Derivatives as Potent Stereoselective Mitofusin Activators for the Treatment of Mitochondrial Diseases” (J Med Chem, 2020).
≈ marks a conversion by molar mass, not a printed value.

Assays:
[1] = Half life in human liver microsomes at 1 uM by LC-MS/MS analysis; type: ADME, Microsome; settings: for t1/2: microsomes, 1 µM; for half-life at 1 µM: liver microsomes
[2] = Half life in mouse liver microsomes at 1 uM by LC-MS/MS analysis; type: ADME, Microsome; settings: for t1/2: microsomes, 1 µM; for half-life at 1 µM: liver microsomes
[3] = Half life in CD1 mouse plasma at 10 mg/kg, iv by LC-MS/MS analysis; type: ADME, organism-based; settings: for t1/2: mouse, in vivo; for half-life: CD1, mouse, plasma
[4] = Half life in CD1 mouse brain at 10 mg/kg, iv by LC-MS/MS analysis; type: ADME, organism-based
[5] = Cmax in CD1 mouse plasma at 10 mg/kg, iv by LC-MS/MS analysis; type: ADME, organism-based; set-up: dose 10 mg/kg, route intravenous; settings: in vivo
[6] = Cmax in CD1 mouse brain at 10 mg/kg, iv by LC-MS/MS analysis; type: ADME, organism-based; set-up: dose 10 mg/kg, route intravenous
[7] = AUC in CD1 mouse plasma at 10 mg/kg, iv by LC-MS/MS analysis; type: ADME, organism-based; settings: in vivo
[8] = AUC in CD1 mouse brain at 10 mg/kg, iv by LC-MS/MS analysis; type: ADME, organism-based; settings: in vivo
[9] = Ratio of drug level in brain to plasma in CD1 mouse at 10 mg/kg, iv by LC-MS/MS analysis; type: ADME, organism-based
Summary of the method: (§1)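 Male CD-1 mice, 7–9 weeks, 15 per compound; single tail-vein dose of 10 mg/kg from a 2 mg/ml solution in 10% DMSO/90% (30% HP-β-CD). Plasma and brain sampled at increasing times, assayed in duplicate by LC-MS/MS. Parameters from non-compartmental analysis; mean of at least 3 mice per condition.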

[10] = Drug level in CD1 mouse brain at 10 mg/kg, iv after 1 hr by LC-MS/MS analysis; type: ADME, organism-based; settings: read-out: Drug uptake
Summary of the method: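 Male CD-1 mice, 7–9 weeks old, given a single 10 mg/kg tail-vein dose. Compound formulated at 2 mg/ml in 10% DMSO/90% (30% HP-β-CD). Plasma and brain sampled at intervals after dosing and analysed in duplicate by LC-MS/MS. Parameters derived by non-compartmental analysis. Values are means of at least 3 mice per condition; 15 mice per compound.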

[11] = Volume of distribution in CD1 mouse at 10 mg/kg, iv by LC-MS/MS analysis; type: ADME, organism-based; settings: in vivo; summary of the method: as §1
[12] = Stability in human plasma at 2 uM after 120 mins by LC-MS/MS analysis relative to control; type: ADME, cell-free; settings: read-out: Stability
Summary of the method: (§2)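 Compounds at 2 µM in clarified freeze-thawed plasma, sampled at 0, 10, 30, 60 and 120 min. Supernatants after protein precipitation analysed by LC-MS/MS; the 120 min value is reported. Run in duplicate.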

[13] = Stability in mouse plasma at 2 uM after 120 mins by LC-MS/MS analysis relative to control; type: ADME, cell-free; settings: read-out: Stability; summary of the method: as §2
[14] = Kinetic solubility in pH 7.4 aqueous solution incubated for 24 hrs by UV spectroscopy; type: physicochemical; settings: read-out: Kinetic_solubility

Row | t1/2 [1] | t1/2 [2] | SMILES | also measured
1 | > 145 min | > 145 min | O=C(CCCCCc1ccncn1)NC1CCC(O)CC1 (configuration not stated) | –
2 | > 145 min | 91 min | O=C(NCCCc1nnc(C2CC2)n1-c1ccccc1)NC1CCOCC1 | t1/2 [3]: 11.4 min
3 | 43 min | 6 min | CC1CCCCC1NC(=O)NCCCc1nnc(-c2ccccc2)n1C (configuration not stated) | –
4 | 8 min | 28 min | CC1CCCCC1NC(=O)NCCc1nnc(-c2ccccc2)n1C (configuration not stated) | –
5 | > 145 min | > 145 min | O=C(CCCCCc1ccncc1)NC1CCC(O)CC1 (configuration not stated) | –
6 | > 145 min | 137.5 min | O=C(NCCCCc1ccccc1)NC1CCNCC1 | –
7 | 13.3 min | 1.9 min | CC1CCCCC1NC(=O)NCCCCc1ccccc1 (configuration not stated) | –
8 | > 145 min | > 145 min | O=C(CCCCCc1ccccn1)NC1CCC(O)CC1 (configuration not stated) | –
9 | 40.1 min | 24.2 min | CC1CC(O)CCC1NC(=O)NCCCCc1ccccc1 (configuration not stated) | half-life [3]: 38.4 min; half-life [4]: 97.2 min; Cmax [5]: 3647 ng/mL; Cmax [6]: 366 ng/g; AUC [7]: 2564 ng·h/mL; AUC [8]: 207 ng·h/g; BPR [9]: 0.081; concentration at 1 h [10]: < 30 ng/g; Vd [11]: 2 L/kg
10 | > 145 min | > 145 min | O=C(CCCCOc1ccccc1)N[C@H]1CC[C@H](O)CC1 | –
11 | 6 min | 2 min | CC1CCCCC1NC(=O)NCCCc1nnc(C2CC2)n1-c1ccccc1 (configuration not stated) | remaining at 2 h, 2 µM [12]: 95%; remaining at 2 h, 2 µM [13]: 100%; solubility kinetic at 24 h [14]: > 200 µM; t1/2 [3]: 12.6 min
12 | > 145 min | > 145 min | O=C(COCCCc1ccccc1)N[C@H]1CC[C@H](O)CC1 | –
13 | 5 min | 1 min | CC1CCCCC1NC(=O)NCCCc1nnc(C2CC2)n1-c1ccc(F)cc1 (configuration not stated) | –
14 | 53.6 min | 9.9 min | O=C(CCCCCc1ccccc1)NC1CCOCC1 | –
15 | > 145 min | > 145 min | O=C(NCCCCc1ccccc1)NC1CCC(O)CC1 (configuration not stated) | half-life [3]: 69 min; half-life [4]: 104 min; Cmax [5]: 6100 ng/mL; Cmax [6]: 1270 ng/g; AUC [7]: 4860 ng·h/mL; AUC [8]: 829 ng·h/g; BPR [9]: 0.171; concentration at 1 h [10]: < 120 ng/g; Vd [11]: 2 L/kg
16 | > 145 min | > 145 min | CCn1c(CCCNC(=O)NC2CCOCC2)nnc1C1CC1 | t1/2 [3]: 22.8 min
17 | 62 min | 17 min | O=C(NCCCc1nnc(C2CC2)n1-c1ccc(F)cc1)NC1CCC(F)CC1 (configuration not stated) | –
18 | – | – | CC1CCCCC1NC(=O)NCCOc1nnc(C2CC2)n1-c1ccccc1 (configuration not stated) | remaining at 2 h, 2 µM [12]: 98%; remaining at 2 h, 2 µM [13]: 84%; half-life at 1 µM [1]: 8 min; half-life at 1 µM [2]: 3 min; solubility kinetic at 24 h [14]: 24 µM (≈ 9.2 µg/mL)
19 | > 145 min | > 145 min | O=C(CCOCCc1ccccc1)N[C@H]1CC[C@H](O)CC1 | –
20 | > 145 min | 125.3 min | O=C(CCCCCc1cccnc1)NC1CCC(O)CC1 (configuration not stated) | –
21 | 23.7 min | 111.9 min | NC1CCC(NC(=O)CCCCCc2ccccc2)CC1 (configuration not stated) | –
22 | 3 min | 1 min | CC1CCCCC1NC(=O)NCCSc1nnc(C2CC2)n1-c1ccccc1 (configuration not stated) | remaining at 2 h, 2 µM [12]: 95%; remaining at 2 h, 2 µM [13]: 94%; solubility kinetic at 24 h [14]: 67 µM (≈ 26.8 µg/mL)
23 | – | – | O=C(CCCCCc1ccccc1)NC1CCC(F)(F)CC1 | half-life at 1 µM [1]: 10.2 min; half-life at 1 µM [2]: 2.8 min
24 | > 145 min | > 145 min | O=C(CCCOCc1ccccc1)N[C@H]1CC[C@H](O)CC1 | –
25 | 7 min | 1.4 min | CC1CCC(NC(=O)CCCCCc2ccccc2)CC1 (configuration not stated) | –

Row | SMILES | t1/2 [1] | t1/2 [2] | also measured
26 | O=C(N[C@H]1CC[C@H](O)CC1)OCCCCc1ccccc1 | 131.3 min | 48.9 min | –
